According to ChEMBL document CHEMBL5104225, “Synthesis and structure-activity relationship studies of N-terminal analogues of the lipopeptide antibiotics brevicidine and laterocidine” (RSC Med Chem, 2022):
Values after ≈ are worked out from the molar mass of the structure shown. Bridge positions count the residues as written; N and C are the ends. Square brackets hold non-standard residues; d marks the D form. Peptide text beside a SMILES is read from it. * marks the point of attachment. Palmitoyl = CCCCCCCCCCCCCCCC(=O)*; Lauroyl = CCCCCCCCCCCC(=O)*; Decanoyl = CCCCCCCCCC(=O)*; dOrn = NCCC[C@@H](N)C(=O)O; Orn = NCCC[C@H](N)C(=O)O; Hexanoyl = CCCCCC(=O)*; Butyryl = CCCC(=O)*

Assays:
Format in all cases: functional
[1] = test system: Acinetobacter baumannii; experiment: Antibacterial activity against Acinetobacter baumannii ATCC 17961 assessed as inhibition of bacterial growth incubated for 18 hrs by CLSI protocol based method
Outline: (§1)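 Single colonies from blood agar (16 h, 37 °C) grown in TSB at 37 °C, 220 rpm to OD600 ~0.5, then diluted in MHB to 2×10^5 CFU/mL. Mixed with serial MHB dilutions of DMSO stocks in polypropylene plates, sealed, and incubated 18 h at 37 °C, 600 rpm. MIC was taken as the lowest concentration with no visible growth; three technical replicates.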

[2] = test system: Escherichia coli; experiment: Antibacterial activity against Escherichia coli ATCC 25922 assessed as inhibition of bacterial growth incubated for 18 hrs by CLSI protocol based method
Outline: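 Broth microdilution MIC. Strain streaked from glycerol stock on sheep blood agar (16 h, 37 °C); a colony was grown in TSB at 37 °C, 220 rpm, to OD600 about 0.5. Cells were diluted in MHB to 2×10^5 CFU/mL and added 1:1 to serial dilutions in MHB in polypropylene plates.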

[3] = test system: Pseudomonas aeruginosa; experiment: Antibacterial activity against Pseudomonas aeruginosa PAO1 assessed as inhibition of bacterial growth incubated for 18 hrs by CLSI protocol based method; outline: as §1
[4] = test system: Klebsiella pneumoniae; experiment: Antibacterial activity against Klebsiella pneumoniae ATCC 13883 assessed as inhibition of bacterial growth incubated for 18 hrs by CLSI protocol based method; outline: as §1
[5] = test system: Staphylococcus aureus; experiment: Antibacterial activity against Staphylococcus aureus USA300 assessed as inhibition of bacterial growth incubated for 18 hrs by CLSI protocol based method; outline: as §1
[6] = test system: Escherichia coli; experiment: Antibacterial activity against colistin-resistant Escherichia coli ATCC 25922 carrying MCR-1 gene assessed as inhibition of bacterial growth incubated for 18 hrs by CLSI protocol based method
Outline: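 Broth microdilution MIC. MCR-1 strain grown from glycerol stock in TSB with kanamycin (16 h, 37 °C, 220 rpm), diluted 100-fold in the same medium and grown to OD600 about 0.5. Cells were diluted in MHB to 2×10^5 CFU/mL and added 1:1 to serial dilutions in MHB. Incubated 18 h, 37 °C, 600 rpm; visual lowest no-growth concentration; three technical replicates.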

Row | SMILES | MIC [1] | MIC [2] | MIC [3] | MIC [4] | MIC [5] | MIC [6]
1 | CC[C@H](C)[C@@H]1NC(=O)[C@@H](NC(=O)[C@H](Cc2c[nH]c3ccccc23)NC(=O)[C@@H](CCCN)NC(=O)CNC(=O)[C@H](CCCN)NC(=O)[C@@H](CCCN)NC(=O)[C@@H](Cc2c[nH]c3ccccc23)NC(=O)[C@@H](Cc2ccc(O)cc2)NC(=O)[C@H](N)CC(N)=O)[C@@H](C)OC(=O)[C@H](CO)NC(=O)CNC1=O | > 32 µg/mL | > 32 µg/mL | 16 µg/mL (≈ 11.4 µM) | > 32 µg/mL | > 32 µg/mL | 
2 | CC[C@H](C)[C@@H]1NC(=O)[C@@H](NC(=O)[C@H](Cc2c[nH]c3ccccc23)NC(=O)[C@@H](CCCN)NC(=O)CNC(=O)[C@H](CCCN)NC(=O)[C@@H](CCCN)NC(=O)[C@@H](Cc2c[nH]c3ccccc23)NC(=O)[C@@H](Cc2ccc(O)cc2)NC(=O)[C@@H](CC(N)=O)NC(C)=O)[C@@H](C)OC(=O)[C@H](CO)NC(=O)CNC1=O (Ac-[dN][dY][dW][dOrn][Orn]G[dOrn]WTIGS; ester 9-C) | > 32 µg/mL | > 32 µg/mL | 8 µg/mL (≈ 5.52 µM) | > 32 µg/mL | > 32 µg/mL | 
3 | CC[C@H](C)[C@@H]1NC(=O)[C@@H](NC(=O)[C@H](Cc2c[nH]c3ccccc23)NC(=O)[C@@H](CCCN)NC(=O)CNC(=O)[C@H](CCCN)NC(=O)[C@@H](CCCN)NC(=O)[C@@H](Cc2c[nH]c3ccccc23)NC(=O)[C@@H](Cc2ccc(O)cc2)NC(=O)[C@@H](CO)NC(C)=O)[C@@H](C)OC(=O)CNC(=O)CNC(=O)[C@H](CC(N)=O)NC1=O (Ac-[dS][dY][dW][dOrn][Orn]G[dOrn]WTINGG; ester 9-C) | > 32 µg/mL | > 32 µg/mL | 16 µg/mL (≈ 10.6 µM) | > 32 µg/mL | > 32 µg/mL | 
4 | CCCC(=O)N[C@H](CC(N)=O)C(=O)N[C@H](Cc1ccc(O)cc1)C(=O)N[C@H](Cc1c[nH]c2ccccc12)C(=O)N[C@H](CCCN)C(=O)N[C@@H](CCCN)C(=O)NCC(=O)N[C@H](CCCN)C(=O)N[C@@H](Cc1c[nH]c2ccccc12)C(=O)N[C@@H]1C(=O)N[C@@H]([C@@H](C)CC)C(=O)NCC(=O)N[C@@H](CO)C(=O)O[C@@H]1C (Butyryl-[dN][dY][dW][dOrn][Orn]G[dOrn]WTIGS; ester 9-C) | 32 µg/mL (≈ 21.7 µM) | 32 µg/mL (≈ 21.7 µM) | 16 µg/mL (≈ 10.8 µM) | 8 µg/mL (≈ 5.41 µM) | > 32 µg/mL | 32 µg/mL (≈ 21.7 µM)
5 | CCCC(=O)N[C@H](CO)C(=O)N[C@H](Cc1ccc(O)cc1)C(=O)N[C@H](Cc1c[nH]c2ccccc12)C(=O)N[C@H](CCCN)C(=O)N[C@@H](CCCN)C(=O)NCC(=O)N[C@H](CCCN)C(=O)N[C@@H](Cc1c[nH]c2ccccc12)C(=O)N[C@@H]1C(=O)N[C@@H]([C@@H](C)CC)C(=O)N[C@@H](CC(N)=O)C(=O)NCC(=O)NCC(=O)O[C@@H]1C (Butyryl-[dS][dY][dW][dOrn][Orn]G[dOrn]WTINGG; ester 9-C) | > 32 µg/mL | 16 µg/mL (≈ 10.4 µM) | 8 µg/mL (≈ 5.21 µM) | 32 µg/mL (≈ 20.9 µM) | > 32 µg/mL | 32 µg/mL (≈ 20.9 µM)
6 | CCCCCCCCCC(=O)N[C@H](CC(N)=O)C(=O)N[C@H](Cc1ccc(O)cc1)C(=O)N[C@H](Cc1c[nH]c2ccccc12)C(=O)N[C@H](CCCN)C(=O)N[C@@H](CCCN)C(=O)NCC(=O)N[C@H](CCCN)C(=O)N[C@@H](Cc1c[nH]c2ccccc12)C(=O)N[C@@H]1C(=O)N[C@@H]([C@@H](C)CC)C(=O)NCC(=O)N[C@@H](CO)C(=O)O[C@@H]1C (Decanoyl-[dN][dY][dW][dOrn][Orn]G[dOrn]WTIGS; ester 9-C) | 4 µg/mL (≈ 2.56 µM) | 4 µg/mL (≈ 2.56 µM) | 8 µg/mL (≈ 5.12 µM) | 4 µg/mL (≈ 2.56 µM) | 32 µg/mL (≈ 20.5 µM) | 4 µg/mL (≈ 2.56 µM)
7 | CCCCCCCCCC(=O)N[C@H](CO)C(=O)N[C@H](Cc1ccc(O)cc1)C(=O)N[C@H](Cc1c[nH]c2ccccc12)C(=O)N[C@H](CCCN)C(=O)N[C@@H](CCCN)C(=O)NCC(=O)N[C@H](CCCN)C(=O)N[C@@H](Cc1c[nH]c2ccccc12)C(=O)N[C@@H]1C(=O)N[C@@H]([C@@H](C)CC)C(=O)N[C@@H](CC(N)=O)C(=O)NCC(=O)NCC(=O)O[C@@H]1C (Decanoyl-[dS][dY][dW][dOrn][Orn]G[dOrn]WTINGG; ester 9-C) | 2 µg/mL (≈ 1.24 µM) | 2 µg/mL (≈ 1.24 µM) | 2 µg/mL (≈ 1.24 µM) | 2 µg/mL (≈ 1.24 µM) | > 32 µg/mL | 2 µg/mL (≈ 1.24 µM)
8 | CC[C@H](C)[C@@H]1NC(=O)[C@@H](NC(=O)[C@H](Cc2c[nH]c3ccccc23)NC(=O)[C@@H](CCCN)NC(=O)CNC(=O)[C@H](CCCN)NC(=O)[C@@H](CCCN)NC(=O)[C@@H](Cc2c[nH]c3ccccc23)NC(=O)[C@@H](Cc2ccc(O)cc2)NC(=O)[C@H](N)CO)[C@@H](C)OC(=O)CNC(=O)CNC(=O)[C@H](CC(N)=O)NC1=O (H-[dS][dY][dW][dOrn][Orn]G[dOrn]WTINGG; ester 9-C) | > 32 µg/mL | > 32 µg/mL | > 32 µg/mL | > 32 µg/mL | > 32 µg/mL | 
9 | CCCCCC(=O)N[C@H](CC(N)=O)C(=O)N[C@H](Cc1ccc(O)cc1)C(=O)N[C@H](Cc1c[nH]c2ccccc12)C(=O)N[C@H](CCCN)C(=O)N[C@@H](CCCN)C(=O)NCC(=O)N[C@H](CCCN)C(=O)N[C@@H](Cc1c[nH]c2ccccc12)C(=O)N[C@@H]1C(=O)N[C@@H]([C@@H](C)CC)C(=O)NCC(=O)N[C@@H](CO)C(=O)O[C@@H]1C (Hexanoyl-[dN][dY][dW][dOrn][Orn]G[dOrn]WTIGS; ester 9-C) | 16 µg/mL (≈ 10.6 µM) | 8 µg/mL (≈ 5.31 µM) | > 32 µg/mL | 4 µg/mL (≈ 2.66 µM) | > 32 µg/mL | 8 µg/mL (≈ 5.31 µM)
10 | CCCCCC(=O)N[C@H](CO)C(=O)N[C@H](Cc1ccc(O)cc1)C(=O)N[C@H](Cc1c[nH]c2ccccc12)C(=O)N[C@H](CCCN)C(=O)N[C@@H](CCCN)C(=O)NCC(=O)N[C@H](CCCN)C(=O)N[C@@H](Cc1c[nH]c2ccccc12)C(=O)N[C@@H]1C(=O)N[C@@H]([C@@H](C)CC)C(=O)N[C@@H](CC(N)=O)C(=O)NCC(=O)NCC(=O)O[C@@H]1C (Hexanoyl-[dS][dY][dW][dOrn][Orn]G[dOrn]WTINGG; ester 9-C) | 16 µg/mL (≈ 10.2 µM) | 4 µg/mL (≈ 2.56 µM) | 4 µg/mL (≈ 2.56 µM) | 8 µg/mL (≈ 5.12 µM) | > 32 µg/mL | 8 µg/mL (≈ 5.12 µM)
11 | CCCCCCCCCCCC(=O)N[C@H](CC(N)=O)C(=O)N[C@H](Cc1ccc(O)cc1)C(=O)N[C@H](Cc1c[nH]c2ccccc12)C(=O)N[C@H](CCCN)C(=O)N[C@@H](CCCN)C(=O)NCC(=O)N[C@H](CCCN)C(=O)N[C@@H](Cc1c[nH]c2ccccc12)C(=O)N[C@@H]1C(=O)N[C@@H]([C@@H](C)CC)C(=O)NCC(=O)N[C@@H](CO)C(=O)O[C@@H]1C (Lauroyl-[dN][dY][dW][dOrn][Orn]G[dOrn]WTIGS; ester 9-C) | 4 µg/mL (≈ 2.52 µM) | 8 µg/mL (≈ 5.03 µM) | 16 µg/mL (≈ 10.1 µM) | 8 µg/mL (≈ 5.03 µM) | 32 µg/mL (≈ 20.1 µM) | 8 µg/mL (≈ 5.03 µM)
12 | CCCCCCCCCCCC(=O)N[C@H](CO)C(=O)N[C@H](Cc1ccc(O)cc1)C(=O)N[C@H](Cc1c[nH]c2ccccc12)C(=O)N[C@H](CCCN)C(=O)N[C@@H](CCCN)C(=O)NCC(=O)N[C@H](CCCN)C(=O)N[C@@H](Cc1c[nH]c2ccccc12)C(=O)N[C@@H]1C(=O)N[C@@H]([C@@H](C)CC)C(=O)N[C@@H](CC(N)=O)C(=O)NCC(=O)NCC(=O)O[C@@H]1C (Lauroyl-[dS][dY][dW][dOrn][Orn]G[dOrn]WTINGG; ester 9-C) | 2 µg/mL (≈ 1.21 µM) | 4 µg/mL (≈ 2.43 µM) | 8 µg/mL (≈ 4.86 µM) | 8 µg/mL (≈ 4.86 µM) | 32 µg/mL (≈ 19.4 µM) | 4 µg/mL (≈ 2.43 µM)
13 | CCCCCCCCCCCCCCCC(=O)N[C@H](CC(N)=O)C(=O)N[C@H](Cc1ccc(O)cc1)C(=O)N[C@H](Cc1c[nH]c2ccccc12)C(=O)N[C@H](CCCN)C(=O)N[C@@H](CCCN)C(=O)NCC(=O)N[C@H](CCCN)C(=O)N[C@@H](Cc1c[nH]c2ccccc12)C(=O)N[C@@H]1C(=O)N[C@@H]([C@@H](C)CC)C(=O)NCC(=O)N[C@@H](CO)C(=O)O[C@@H]1C (Palmitoyl-[dN][dY][dW][dOrn][Orn]G[dOrn]WTIGS; ester 9-C) | 32 µg/mL (≈ 19.4 µM) | > 32 µg/mL | > 32 µg/mL | > 32 µg/mL | > 32 µg/mL | 
